Results of several laboratories.

Cn1cncc1[C@@](N)(c1ccc(Cl)cc1)c1ccc2c(c1)c(-c1cccc(Cl)c1)cc(=O)n2C  solubility (simulated gastric fluid; pH 1.02; 25 °C; acidic): > 3750 µg/mL
C/C(=N/c1ccc(/N=C/c2ccc(/C=N/c3ccc(/N=C(/C)N(C)C)cc3)cc2)cc1)N(C)C  solubility (shake flask; PBS; pH 7.4; 25 °C): 0.38 µg/mL
O=[N+]([O-])c1ccc(/C=N/c2c(-c3ccccc3)nc3ccc(Cl)cn23)cc1  solubility (aqueous buffer; pH 7): 25 µg/mL
Cc1cc(C)c2nc(-c3ccncc3)cc(C(=O)NCCCn3ccnc3)c2c1  solubility (PBS): > 20 µM
O=C(C=Cc1ccccc1)Nc1cc(-c2ccnc(N3CCC(O)CC3)c2)ccn1  solubility (water; pH 7.4): ~115 µg/mL
Cc1c(C(=O)O)ccc2c3n(nc12)[C@@H]1[C@H](C3)N(CC2CC2)[C@@]2(C(=O)Nc3cc(Cl)ccc32)[C@H]1c1cccc(Cl)c1F  solubility (aqueous buffer; pH 6.8): < 1 µg/mL
CC(C)[C@H](NC(=O)[C@H](Cc1cscn1)NC(=O)CCc1ccccc1)C(=O)N[C@@H](CCCNC(=N)N)C(=O)c1nc2ccccc2s1  solubility (PBS; 90 min; pH 7.4): > 10 µM
COc1ccc2cc3n(c(=O)c2c1OC)CCc1cc2c(cc1-3)OCO2  solubility (water; 24 h; 25 °C): < 0.05 µg/mL
CCCc1cc(C(=O)OC)c(NC(=O)C2CCN(C(C)=O)CC2)s1  solubility (PBS): > 20 µM
CC(=Nc1ccc(N=Cc2cnccn2)cc1)N(C)C  solubility (shake flask; PBS; 24 h; pH 7.4; 25 °C): ~20 µg/mL
Oc1ccccc1/C=N/c1c(-c2ccccc2)nc2ccc(Cl)cn12  solubility (aqueous buffer; pH 7): 125 µg/mL
Cn1cnc2ccc(Nc3c(F)ccc(NS(=O)(=O)N4CC(F)C4)c3Cl)c(Cl)c2c1=O  solubility (FaSSIF; pH 6.91): 13 µg/mL
